Measured values published in PMC7993281 (Clinical and Translational Science, 2020).

Key:
[1] = Multiple-ascending dose; assay type: in vivo, human; settings: for Tmax: median (range); for CL renal: urine and plasma
How it was run: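 Oral 30, 100, 300 or 1,000 mg b.i.d. for 7 days in healthy men and women, n = 8 active per dose. Plasma sampled for 12 h on Day 1, at trough on Days 2–6, and up to 72 h after the last dose. Urine collected predose Day 1 and 0–12 h on Day 7. Validated LC-MS/MS. Noncompartmental analysis gave AUCτ, accumulation index and CLR.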

[2] = cited from earlier work
[3] = MAD study tolerability/safety; assay type: in vivo, human
How it was run: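 Healthy men and women aged 18–55 years, BMI 18–30 kg/m2, 8 active and 2 placebo per cohort. Oral 30–1,000 mg b.i.d. for 7 days with staggered dosing. Subjects were confined until 72 h after the last dose, with follow-up at 29–34 days. AEs, vital signs, ECG, physical examination and clinical laboratory tests were recorded and summarised descriptively.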

[4] = test system: organic cation transporter 2; settings: in vitro; ref Idorsia Pharmaceuticals Ltd, unpublished data; cited from earlier work
[5] = both, human, plasma, oral, 100 mg
[6] = both, human, plasma, oral, 300 mg
[7] = both, human, plasma, oral, 1000 mg b.i.d.
[8] = MAD 300 mg b.i.d. for 7 days (n = 8)

CCCCCN1C[C@H](O)[C@@H](O)[C@H](O)[C@@H]1CO [sinbaglustat, (2S,3R,4R,5S)‐2‐(hydroxymethyl)‐1‐pentylpiperidine‐3,4,5‐triol]
Tmax ([1]; both, human, plasma, oral, 30 mg, Day 1, 30 mg b.i.d.): 0.9 h | Tmax ([1]; both, human, plasma, oral, 30 mg, Day 7, 30 mg b.i.d.): 0.9 h | AUC [1, 5]: 4650 ng·h/mL | AUC(0-t) [1, 5]: 4480 ng·h/mL | Cmax ([1]; both, human, plasma, oral, 100 mg, Cmax, Day 1, 100 mg b.i.d., geometric mean (95% CI)): 1340 ng/mL | Cmax ([1]; both, human, plasma, oral, 100 mg, Cmax, Day 7, 100 mg b.i.d., geometric mean (95% CI)): 1270 ng/mL | Tmax ([1]; both, human, plasma, oral, 100 mg, Day 1, 100 mg b.i.d.): 0.9 h | Tmax ([1]; both, human, plasma, oral, 100 mg, Day 7, 100 mg b.i.d.): 1.3 h | AUC [1, 6]: 16800 ng·h/mL | AUC(0-t) [1, 6]: 15200 ng·h/mL | Cmax ([1]; both, human, plasma, oral, 300 mg, Cmax, Day 1, 300 mg b.i.d., geometric mean (95% CI)): 3760 ng/mL | Cmax ([1]; both, human, plasma, oral, 300 mg, Cmax, Day 7, 300 mg b.i.d., geometric mean (95% CI)): 3990 ng/mL | Tmax ([1]; both, human, plasma, oral, 300 mg, Day 1, 300 mg b.i.d.): 1.4 h | Tmax ([1]; both, human, plasma, oral, 300 mg, Day 7, 300 mg b.i.d.): 0.9 h | AUC [1, 7]: 51200 ng·h/mL | AUC(0-t) [1, 7]: 51200 ng·h/mL | half-life [1, 7]: 14.7 h | Cmax ([1]; both, human, plasma, oral, 1000 mg b.i.d., Cmax, Day 1, 1,000 mg b.i.d., geometric mean (95% CI)): 10600 ng/mL | Cmax ([1]; both, human, plasma, oral, 1000 mg b.i.d., Cmax, Day 7, 1,000 mg b.i.d., geometric mean (95% CI)): 10400 ng/mL | Tmax ([1]; both, human, plasma, oral, 1000 mg b.i.d., Day 1, 1,000 mg b.i.d.): 1.45 h | Tmax ([1]; both, human, plasma, oral, 1000 mg b.i.d., Day 7, 1,000 mg b.i.d.): 2 h | CL renal ([1]; both, human, oral, 30 mg): 211 mL/min | CL renal ([1]; both, human, oral, 100 mg): 192 mL/min | CL renal ([1]; both, human, oral, 300 mg): 144 mL/min | CL renal ([1]; both, human, oral, 1000 mg b.i.d.): 148 mL/min | dose excreted unchanged in urine ([1]; doses ranging from 30 to 1,000 mg b.i.d.): ~ 50% | Cmax ([1]; female, human, plasma, oral, 1000 mg b.i.d., geometric mean Cmax in women, female subjects, 1,000 mg b.i.d. cohort, day 7): 12000 ng/mL | blood‐brain barrier crossing [2]: crosses the blood‐brain barrier | Dizziness (subjects) ([3]; MAD 30 mg b.i.d. (n = 8)): 4 | Headache (subjects) ([3]; MAD 30 mg b.i.d. (n = 8)): 2 | Muscle twitching (subjects) ([3]; MAD 30 mg b.i.d. (n = 8)): 1 | Pain in extremity (subjects) ([3]; MAD 30 mg b.i.d. (n = 8)): 1 | Viral upper respiratory tract (subjects) ([3]; MAD 30 mg b.i.d. (n = 8)): 1 | Total number of AEs ([3]; MAD 30 mg b.i.d. for 7 days (n = 8)): 13 | Dizziness (subjects) ([3]; MAD 100 mg b.i.d. (n = 8)): 2 | Fatigue (subjects) ([3]; MAD 100 mg b.i.d. (n = 8)): 1 | Total number of AEs ([3]; MAD 100 mg b.i.d. for 7 days (n = 8)): 8 | Dizziness (subjects) ([3]; MAD 300 mg b.i.d. (n = 8)): 1 | Headache (subjects) ([3]; MAD 300 mg b.i.d. (n = 8)): 2 | Nausea (subjects) ([3]; MAD 300 mg b.i.d. (n = 8)): 1 | Rash (subjects) ([3]; MAD 300 mg b.i.d. (n = 8)): 1 | Number of subjects with at least 1 AE [3, 8]: 4 | Total number of AEs [3, 8]: 8 | Constipation (subjects) ([3]; MAD 1,000 mg b.i.d. (n = 8)): 1 | Decreased appetite (subjects) ([3]; MAD 1,000 mg b.i.d. (n = 8)): 3 | Diarrhea (subjects) ([3]; MAD 1,000 mg b.i.d. (n = 8)): 2 | Dizziness (subjects) ([3]; MAD 1,000 mg b.i.d. (n = 8)): 3 | Fatigue (subjects) ([3]; MAD 1,000 mg b.i.d. (n = 8)): 2 | Headache (subjects) ([3]; MAD 1,000 mg b.i.d. (n = 8)): 4 | Muscle twitching (subjects) ([3]; MAD 1,000 mg b.i.d. (n = 8)): 1 | Nausea (subjects) ([3]; MAD 1,000 mg b.i.d. (n = 8)): 3 | Palpitations (subjects) ([3]; MAD 1,000 mg b.i.d. (n = 8)): 1 | Vomiting (subjects) ([3]; MAD 1,000 mg b.i.d. (n = 8)): 2 | female subjects reporting headache (of 4) ([3]; MAD 1,000 mg b.i.d., female subjects): 4 | subjects reporting AEs (of 32 treated) ([3]; MAD, all doses): 19 | subjects reporting dizziness (of 32) ([3]; MAD, all doses): 10 | subjects reporting headache (of 32) ([3]; MAD, all doses): 8 | subjects reporting AEs ([3]; MAD, all doses, 32 subjects): 59% | total AEs reported ([3]; MAD, all doses, 32 subjects): 66 | organic cation transporter 2 interaction [4]: a substrate and an inhibitor
